Legend:
[1] = tested on: Rattus norvegicus; test: Analgesic activity was measured in rat yeast induced hyperalgesia assay at a dose of 30 mg/kg for 4 hr.; assay type: functional
Outline: (§1)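 Female Sprague-Dawley rats, 50-60 g, groups of 10, fasted overnight. Brewer's yeast (5% in 0.1 mL) injected subplantar. Compound given orally in 1% methylcellulose, 0.1 mL/10 g. Each group tested once, always 3 h after yeast. An animal counts as analgesic if vocalization needs ≥25 mmHg on the inflamed paw. Result is percent of animals analgesic.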

[2] = tested on: Rattus norvegicus; test: Plasma drug level was measured in rat yeast induced hyperalgesia assay in presence of indomethacin at a dose of 30 mg/kg for 1 hr.; assay type: functional
Outline: (§2)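 Rats are bled after the yeast hyperalgesia test. 50 μL plasma is mixed with an equal volume of 0.1 N HCl and injected directly on a C-18 reverse-phase HPLC column. Eluent is methanol/0.01 M phosphate pH 4 (65:35), 1.5 mL/min, with UV detection at 254 nm. Parent compound and indomethacin are quantified against standard calibration. Mean ± SEM, n=10.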

[3] = tested on: Rattus norvegicus; test: Analgesic activity was measured in rat yeast induced hyperalgesia assay at a dose of 30 mg/kg for 1 hr.; assay type: functional; outline: as §1
[4] = tested on: Rattus norvegicus; test: (§3) Vocalization threshold value was measured in rat yeast induced hyperalgesia assay at a dose of 30 mg/kg for 8 hr.; assay type: functional
Outline: (§4)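 Female Sprague-Dawley rats, 50-60 g, groups of 10, fasted overnight. Brewer's yeast (5% in 0.1 mL) injected subplantar, then oral dosing in 1% methylcellulose. An air-driven piston (2 mm) presses the plantar surface of the normal and yeast-injected paws. The pressure that causes vocalization is read on a manometer in mmHg, tested 3 h after yeast. Normal vs inflamed paw compared by paired t test. Mean ± SEM.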

[5] = tested on: Rattus norvegicus; test: Vocalization threshold value was measured in rat yeast induced hyperalgesia assay at a dose of 30 mg/kg for 1 hr.; assay type: functional; outline: as §4
[6] = tested on: Rattus norvegicus; test: Plasma drug level was measured in rat yeast induced hyperalgesia assay in presence of indomethacin at a dose of 30 mg/kg for 4 hr.; assay type: functional; outline: as §2
[7] = tested on: Mus musculus; test: Inhibition of phenylbenzoquinone writhing in mice was tested at the dose of 30 mg/kg for 4 hr; assay type: functional
Outline: (§5)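 Male CD-1 mice, 18-22 g, groups of 10, fasted overnight. Oral dose in 1% methylcellulose (0.1 mL/10 g) at set times before phenylbenzoquinone, 2.0 mg/kg ip. Writhes counted 5-15 min after PBQ. % inhibition = 100 − (drug mean/vehicle mean × 100).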

[8] = tested on: Rattus norvegicus; test: Plasma drug level was measured in rat yeast induced hyperalgesia assay in presence of indomethacin at a dose of 30 mg/kg for 8 hr.; assay type: functional; outline: as §2
[9] = tested on: Mus musculus; test: Inhibition of phenylbenzoquinone writhing in mice was tested at the dose of 30 mg/kg for 1 hr; assay type: functional; outline: as §5
[10] = tested on: Rattus norvegicus; test: Analgesic activity was measured in rat yeast induced hyperalgesia assay at a dose of 30 mg/kg for 8 hr.; assay type: functional; outline: as §1
[11] = tested on: Mus musculus; test: Inhibition of phenylbenzoquinone writhing in mice was tested at the dose of 30 mg/kg for 6 hr; assay type: functional; outline: as §5
[12] = tested on: Rattus norvegicus; test: Vocalization threshold value was measured in rat yeast induced hyperalgesia assay at a dose of 10 mg/kg for 1 hr.; assay type: functional; outline: as §4
[13] = tested on: Rattus norvegicus; test: as §3; assay type: functional; remark: listed apart in the source
[14] = tested on: Rattus norvegicus; test: Plasma drug level was measured in rat yeast induced hyperalgesia assay in presence of drug 6 or 7 at a dose of 30 mg/kg for 8 hr.; assay type: functional; outline: as §2
[15] = tested on: Rattus norvegicus; test: Vocalization threshold value was measured in rat yeast induced hyperalgesia assay at a dose of 30 mg/kg for 4 hr.; assay type: functional; outline: as §4
[16] = tested on: Mus musculus; test: Inhibition of phenylbenzoquinone writhing in mice was tested at the dose of 30 mg/kg for 2 hr; assay type: functional; outline: as §5
[17] = tested on: Rattus norvegicus; test: Plasma drug level was measured in rat yeast induced hyperalgesia assay in presence of drug 6 or 7 at a dose of 30 mg/kg for 1 hr.; assay type: functional; outline: as §2
[18] = tested on: Rattus norvegicus; test: Plasma drug level was measured in rat yeast induced hyperalgesia assay in presence of drug 6 or 7 at a dose of 30 mg/kg for 4 hr.; assay type: functional; outline: as §2
[19] = tested on: Rattus norvegicus; test: Analgesic activity was measured in rat yeast induced hyperalgesia assay at a dose of 30 mg/kg for 24 hr.; assay type: functional; outline: as §1
[20] = tested on: Rattus norvegicus; test: Plasma drug level was measured in rat yeast induced hyperalgesia assay in presence of indomethacin at a dose of 30 mg/kg for 24 hr.; assay type: functional; outline: as §2
[21] = tested on: Rattus norvegicus; test: Vocalization threshold value was measured in rat yeast induced hyperalgesia assay at a dose of 10 mg/kg for 6 hr.; assay type: functional; outline: as §4
[22] = tested on: Rattus norvegicus; test: Analgesic activity was measured in rat yeast induced hyperalgesia assay at a dose of 10 mg/kg for 6 hr.; assay type: functional; outline: as §1
[23] = tested on: Rattus norvegicus; test: Vocalization threshold value was measured in rat yeast induced hyperalgesia assay at a dose of 30 mg/kg for 12 hr.; assay type: functional; outline: as §4
[24] = tested on: Rattus norvegicus; test: Analgesic activity was measured in rat yeast induced hyperalgesia assay at a dose of 30 mg/kg for 12 hr.; assay type: functional; outline: as §1
[25] = tested on: Rattus norvegicus; test: (§6) Vocalization threshold value was measured in rat yeast induced hyperalgesia assay at a dose of 30 mg/kg for 24 hr.; assay type: functional
[26] = tested on: Rattus norvegicus; test: Analgesic activity was measured in rat yeast induced hyperalgesia assay at a dose of 10 mg/kg for 1 hr.; assay type: functional; outline: as §1
[27] = tested on: Rattus norvegicus; test: (§7) Vocalization threshold value was measured in rat yeast induced hyperalgesia assay at a dose of 10 mg/kg for 8 hr.; assay type: functional; outline: as §4
[28] = tested on: Rattus norvegicus; test: Plasma drug level was measured in rat yeast induced hyperalgesia assay in presence of drug 6 or 7 at a dose of 30 mg/kg for 12 hr; assay type: functional; outline: as §2
[29] = tested on: Rattus norvegicus; test: as §7; assay type: functional; remark: listed apart in the source
[30] = tested on: Rattus norvegicus; test: Analgesic activity was measured in rat yeast induced hyperalgesia assay at a dose of 10 mg/kg for 8 hr.; assay type: functional; outline: as §1
[31] = tested on: Rattus norvegicus; test: Plasma drug level was measured in rat yeast induced hyperalgesia assay in presence of indomethacin at a dose of 30 mg/kg for 12 hr.; assay type: functional; outline: as §2
[32] = tested on: Rattus norvegicus; test: as §6; assay type: functional; outline: as §4; remark: listed apart in the source
[33] = tested on: Rattus norvegicus; test: Plasma drug level was measured in rat yeast induced hyperalgesia assay in presence of indomethacin at a dose of 10 mg/kg for 8 hr.; assay type: functional; outline: as §2
[34] = tested on: Rattus norvegicus; test: Vocalization threshold value was measured in rat yeast induced hyperalgesia assay at a dose of 10 mg/kg for 24 hr.; assay type: functional; outline: as §4
[35] = tested on: Rattus norvegicus; test: Analgesic activity was measured in rat yeast induced hyperalgesia assay at a dose of 10 mg/kg for 4 hr.; assay type: functional; outline: as §1
[36] = tested on: Rattus norvegicus; test: Compound was tested for hyperalgesia activity in rats after perorally administered at 1 hr; conditions: po
[37] = tested on: Rattus norvegicus; test: Plasma drug level was measured in rat yeast induced hyperalgesia assay in presence of indomethacin at a dose of 10 mg/kg for 12 hr.; assay type: functional; outline: as §2
[38] = tested on: Rattus norvegicus; test: Plasma drug level was measured in rat yeast induced hyperalgesia assay in presence of indomethacin at a dose of 10 mg/kg for 4 hr.; assay type: functional; outline: as §2
[39] = tested on: Mus musculus; test: Inhibition of phenylbenzoquinone writhing in mice was tested at the dose of 3 mg/kg for 2 hr; assay type: functional; outline: as §5
[40] = tested on: Rattus norvegicus; test: (§8) Vocalization threshold value was measured in rat yeast induced hyperalgesia assay at a dose of 10 mg/kg for 4 hr.; assay type: functional
[41] = tested on: Mus musculus; test: Compound was tested for […] activity in mice after perorally administered at 1 hr; assay type: functional; conditions: po
[42] = tested on: Rattus norvegicus; test: as §8; assay type: functional; outline: as §4; remark: listed apart in the source
[43] = tested on: Mus musculus; test: Inhibition of phenylbenzoquinone writhing in mice was tested at the dose of 3 mg/kg for 1 hr; assay type: functional; outline: as §5
[44] = tested on: Rattus norvegicus; test: Plasma drug level was measured in rat yeast induced hyperalgesia assay in presence of indomethacin at a dose of 10 mg/kg for 1 hr.; assay type: functional; outline: as §2
[45] = tested on: Rattus norvegicus; test: Analgesic activity was measured in rat yeast induced hyperalgesia assay at a dose of 10 mg/kg for 12 hr.; assay type: functional; outline: as §1
[46] = tested on: Rattus norvegicus; test: Plasma drug level was measured in rat yeast induced hyperalgesia assay in presence of indomethacin at a dose of 10 mg/kg for 24 hr.; assay type: functional; outline: as §2
[47] = tested on: Rattus norvegicus; test: Vocalization threshold value was measured in rat yeast induced hyperalgesia assay at a dose of 10 mg/kg for 12 hr.; assay type: functional; outline: as §4
[48] = tested on: Mus musculus; test: Inhibition of phenylbenzoquinone writhing in mice was tested at the dose of 3 mg/kg for 4 hr; assay type: functional; outline: as §5
[49] = tested on: Rattus norvegicus; test: Analgesic activity was measured in rat yeast induced hyperalgesia assay at a dose of 10 mg/kg for 24 hr.; assay type: functional; outline: as §1

For `COc1ccc2c(c1)c(/C=C/CC(=O)O)c(C)n2C(=O)c1ccc(Cl)cc1`, the Analgesic [1] was 30%, the Drug level [2] was less than 1 µg/mL and the Analgesic [3] was 10%. The Inflamed [4] was 21.6 mmHg, the Inflamed [5] was 14.2 mmHg and the Drug level [6] was less than 1 µg/mL. It also gave a Writhes [7] of 23, an inhibition in vivo at 30 mg/kg [7] of 46% and a Drug level [8] of less than 1 µg/mL. For the same molecule, the Writhes [9] was 34, the inhibition in vivo at 30 mg/kg [9] was 19% and the Analgesic [10] was 30%. For the same molecule, the Writhes [11] was 29.5, the inhibition in vivo at 30 mg/kg [11] was 28% and the Normal [12] was 25.8 mmHg. For the same molecule, the Normal [13] was 25.4 mmHg, the Drug level [14] was 10 µg/mL and the Inflamed [15] was 20.2 mmHg. The Normal [15] was 23.4 mmHg, the Writhes [16] was 28.6 and the inhibition in vivo at 30 mg/kg [16] was 32%. The Drug level [17] was 26 µg/mL and the Drug level [18] was 17 µg/mL.

Molecule `COc1ccc2c(c1)c(/C=C/CCCC(=O)O)c(C)n2C(=O)c1ccc(Cl)cc1` has an Analgesic [19] of 0%, an Analgesic [1] of 60% and a Drug level [20] of 1.6 µg/mL. The Inflamed [21] was 21.6 mmHg, the Normal [21] was 22 mmHg and the Analgesic [3] was 60%. The Inflamed [4] was 27.6 mmHg, the Inflamed [5] was 25.4 mmHg and the Normal [5] was 23 mmHg. For the same molecule, the Analgesic [22] was 40%, the Inflamed [23] was 25 mmHg and the Normal [23] was 25.2 mmHg. The Analgesic [24] was 60%, the Inflamed [25] was 13 mmHg and the Drug level [6] was 2.2 µg/mL. For the same molecule, the Analgesic [26] was 10%, the Inflamed [27] was 23.8 mmHg and the Writhes [7] was 7.2. It also gave an inhibition in vivo at 30 mg/kg [7] of 65%, a Drug level [8] of 2.1 µg/mL and a Writhes [9] of 16.4. For the same molecule, the inhibition in vivo at 30 mg/kg [9] was 20%, the Drug level [28] was 1.1 µg/mL and the Analgesic [10] was 100%. The Inflamed [12] was 16.8 mmHg, the Normal [12] was 24 mmHg and the Normal [13] was 25.6 mmHg. It also gave a Normal [29] of 23.2 mmHg, an Analgesic [30] of 40% and a Drug level [14] of 6.1 µg/mL. It also gave an Inflamed [15] of 26 mmHg, a Normal [15] of 24.8 mmHg and a Drug level [31] of 2.2 µg/mL. It also gave a Writhes [16] of 15.3, an inhibition in vivo at 30 mg/kg [16] of 26% and a Normal [32] of 24.4 mmHg. It also gave a Drug level [18] of 24.1 µg/mL.

For `COc1ccc2c(c1)c(CC(=O)O)c(C)n2C(=O)c1ccc(Cl)cc1` [INDOMETHACIN], the Drug level [33] was 21 µg/mL, the Inflamed [34] was 16 mmHg and the Normal [34] was 22.4 mmHg. The Analgesic [35] was 100%, the ED50 [36] was 5 mg/kg and the Drug level [37] was 9.8 µg/mL. For the same molecule, the Drug level [38] was 38 µg/mL, the Analgesic [26] was 70% and the Writhes [39] was 38.3. The inhibition in vivo at 3 mg/kg [39] was 16%, the Inflamed [40] was 32 mmHg and the Inflamed [27] was 28.4 mmHg. For the same molecule, the Inflamed [12] was 30 mmHg, the Normal [12] was 27.9 mmHg and the ED50 [41] was 3 mg/kg. It also gave a Normal [29] of 28.4 mmHg, a Normal [42] of 26.8 mmHg and a Writhes [43] of 4.8. It also gave an inhibition in vivo at 3 mg/kg [43] of 89%, an Analgesic [30] of 40% and a Drug level [44] of 21 µg/mL. For the same molecule, the Analgesic [45] was 0%, the Drug level [46] was 3.3 µg/mL and the Inflamed [47] was 15.6 mmHg. For the same molecule, the Normal [47] was 24.4 mmHg, the Writhes [48] was 32.9 and the inhibition in vivo at 3 mg/kg [48] was 28%. For the same molecule, the Analgesic [49] was 0%.

Source: ChEMBL document CHEMBL1123877, “Metabolic synthesis of arylacetic acid antiinflammatory drugs from arylhexenoic acids. 2. Indomethacin” (1987)
